Reference: ChEMBL document CHEMBL1156908, “Characterization of tunable piperidine and piperazine carbamates as inhibitors of endocannabinoid hydrolases” (J Med Chem, 2010)
pIC50: −log10 of the molar value.

Columns and labels:
[1] = molecular target: T1, Monoacylglycerol lipase ABHD6 (Mus musculus, UniProt Q8R2Y0); experiment: Inhibition of ABHD6 in mouse brain membrane; assay type: cell membranes
T1 sequence (Q8R2Y0 whole entry): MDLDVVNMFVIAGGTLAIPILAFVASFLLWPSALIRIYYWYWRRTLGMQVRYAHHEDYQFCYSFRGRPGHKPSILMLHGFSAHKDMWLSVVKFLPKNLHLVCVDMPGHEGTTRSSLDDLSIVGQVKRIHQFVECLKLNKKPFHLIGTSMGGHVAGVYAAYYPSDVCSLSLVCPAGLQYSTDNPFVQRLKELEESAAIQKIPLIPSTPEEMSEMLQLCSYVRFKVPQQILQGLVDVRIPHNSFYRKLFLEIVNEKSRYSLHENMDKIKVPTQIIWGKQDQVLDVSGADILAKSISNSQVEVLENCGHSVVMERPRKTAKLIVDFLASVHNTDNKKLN
Summary of the method: (§1)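 Mouse brain membrane fraction (Dounce homogenized in PBS pH 7.5, 1,400 × g debris spin, 64,000 × g 45 min pellet, resuspended) at 1 mg/ml in PBS. Inhibitor preincubated 30 min at 37°C, then FP-rhodamine 1 μM final for 30 min at 25°C. SDS-PAGE with in-gel fluorescence scanning. IC50 from fitted integrated band intensities, mean of at least triplicates.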

[2] = molecular target: T2, Fatty-acid amide hydrolase 1 (Mus musculus, UniProt O08914); experiment: Inhibition of FAAH in mouse brain membrane; assay type: cell membranes; summary of the method: as §1
T2 sequence (O08914 whole entry): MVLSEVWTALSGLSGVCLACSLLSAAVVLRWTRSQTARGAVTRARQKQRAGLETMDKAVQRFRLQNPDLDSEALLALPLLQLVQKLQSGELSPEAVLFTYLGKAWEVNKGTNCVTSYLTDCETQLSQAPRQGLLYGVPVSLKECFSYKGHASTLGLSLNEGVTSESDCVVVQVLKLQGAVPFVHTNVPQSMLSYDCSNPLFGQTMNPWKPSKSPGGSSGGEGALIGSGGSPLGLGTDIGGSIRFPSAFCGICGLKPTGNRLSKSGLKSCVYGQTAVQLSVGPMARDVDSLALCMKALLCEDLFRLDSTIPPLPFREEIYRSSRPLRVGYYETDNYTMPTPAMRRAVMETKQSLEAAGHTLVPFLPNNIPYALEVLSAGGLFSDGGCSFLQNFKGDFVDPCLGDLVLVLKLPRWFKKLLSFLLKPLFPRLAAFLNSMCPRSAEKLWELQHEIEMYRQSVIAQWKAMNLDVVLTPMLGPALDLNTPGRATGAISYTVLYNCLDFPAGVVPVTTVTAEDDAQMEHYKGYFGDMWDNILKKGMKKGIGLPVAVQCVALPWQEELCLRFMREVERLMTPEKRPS

Monoglyceride lipase = molecular target: T3, Monoglyceride lipase (Mus musculus, UniProt O35678); experiment: Inhibition of MAGL in mouse brain membrane; assay type: cell membranes; summary of the method: as §1
T3 sequence (O35678 whole entry): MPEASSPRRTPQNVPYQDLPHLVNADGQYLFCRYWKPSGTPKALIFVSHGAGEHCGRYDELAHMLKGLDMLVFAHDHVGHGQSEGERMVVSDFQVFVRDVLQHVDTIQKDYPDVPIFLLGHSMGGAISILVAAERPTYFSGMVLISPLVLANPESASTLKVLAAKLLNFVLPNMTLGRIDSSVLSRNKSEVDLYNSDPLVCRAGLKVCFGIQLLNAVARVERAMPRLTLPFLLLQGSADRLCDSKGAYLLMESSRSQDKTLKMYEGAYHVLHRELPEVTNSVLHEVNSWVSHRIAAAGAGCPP

[3] = molecular target: T4, Patatin-like phospholipase domain-containing protein 6 (Mus musculus) (UniProt Q3TRM4); experiment: Inhibition of NTE in mouse brain membrane at 100 uM; assay type: cell membranes
T4 sequence (whole entry): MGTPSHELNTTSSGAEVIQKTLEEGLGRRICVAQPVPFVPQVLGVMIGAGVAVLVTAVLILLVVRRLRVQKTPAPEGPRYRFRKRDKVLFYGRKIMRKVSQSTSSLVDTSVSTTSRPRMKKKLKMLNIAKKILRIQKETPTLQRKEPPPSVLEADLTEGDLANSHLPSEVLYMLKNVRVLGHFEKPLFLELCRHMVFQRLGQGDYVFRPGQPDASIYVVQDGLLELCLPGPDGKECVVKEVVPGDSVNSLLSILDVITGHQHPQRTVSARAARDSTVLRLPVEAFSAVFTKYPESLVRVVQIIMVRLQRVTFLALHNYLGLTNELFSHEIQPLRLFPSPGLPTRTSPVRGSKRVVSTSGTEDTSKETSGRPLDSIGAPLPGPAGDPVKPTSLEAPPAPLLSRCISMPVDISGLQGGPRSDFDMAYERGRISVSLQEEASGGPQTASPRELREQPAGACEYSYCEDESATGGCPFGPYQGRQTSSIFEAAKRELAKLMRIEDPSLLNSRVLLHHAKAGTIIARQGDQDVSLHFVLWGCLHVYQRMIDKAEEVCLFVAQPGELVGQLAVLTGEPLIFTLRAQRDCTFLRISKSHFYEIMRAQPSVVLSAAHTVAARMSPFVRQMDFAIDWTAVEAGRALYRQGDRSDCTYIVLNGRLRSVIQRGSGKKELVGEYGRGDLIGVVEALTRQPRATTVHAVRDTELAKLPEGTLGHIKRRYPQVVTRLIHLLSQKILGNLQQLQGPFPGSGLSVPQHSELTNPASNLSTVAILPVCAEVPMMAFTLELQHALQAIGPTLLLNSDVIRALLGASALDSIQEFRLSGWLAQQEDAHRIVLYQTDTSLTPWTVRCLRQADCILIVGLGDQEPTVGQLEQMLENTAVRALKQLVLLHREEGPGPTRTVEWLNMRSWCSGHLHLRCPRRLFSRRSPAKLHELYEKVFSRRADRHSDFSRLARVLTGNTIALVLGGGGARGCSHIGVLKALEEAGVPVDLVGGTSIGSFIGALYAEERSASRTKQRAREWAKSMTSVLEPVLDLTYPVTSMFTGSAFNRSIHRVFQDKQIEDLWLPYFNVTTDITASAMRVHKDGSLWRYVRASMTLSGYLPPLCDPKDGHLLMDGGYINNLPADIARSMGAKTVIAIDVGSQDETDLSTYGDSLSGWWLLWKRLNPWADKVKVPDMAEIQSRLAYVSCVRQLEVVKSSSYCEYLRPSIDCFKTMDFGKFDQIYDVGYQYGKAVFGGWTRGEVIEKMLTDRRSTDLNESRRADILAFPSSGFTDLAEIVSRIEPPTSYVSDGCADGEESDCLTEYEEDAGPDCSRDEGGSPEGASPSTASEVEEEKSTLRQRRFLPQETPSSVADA
Summary of the method: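 Competitive ABPP on mouse brain membrane proteome at 1 mg/ml in PBS. Inhibitor at 100 μM for 30 min at 37°C, then FP-rhodamine 1 μM final for 30 min at 25°C. SDS-PAGE and in-gel fluorescence scanning. Percent loss of NTE band labeling.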

[4] = molecular target: T5, Patatin-like phospholipase domain-containing protein 6 (Mus musculus, UniProt Q3TRM4); experiment: Inhibition of NTE in mouse brain membrane; assay type: cell membranes; summary of the method: as §1
T5 sequence (Q3TRM4 whole entry): T4 sequence (whole entry)

Mus musculus = species: Mus musculus; experiment: Selectivity ratio of IC50 for mouse FAAH to IC50 for mouse MAGL
Summary of the method: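 Competitive ABPP on mouse brain membrane proteome (Dounce-homogenized in PBS pH 7.5, 64,000 × g pellet, resuspended), diluted to 1 mg/ml in PBS. Inhibitor preincubated 30 min at 37°C, then FP-rhodamine 1 μM final for 30 min at 25°C. SDS-PAGE and in-gel fluorescence scanning. IC50s for FAAH and MAGL come from integrated band intensities, means of ≥3 runs; the ratio is taken from these.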

Row | Compound | pIC50 [1] | pIC50 [2] | pIC50 (Monoglyceride lipase) | inhibition [3] [%] | pIC50 [4] | Ratio IC50 (Mus musculus)
1 | COc1ccc(C(O)(c2ccc(OC)c(OC)c2)C2CCN(C(=O)Oc3ccc([N+](=O)[O-])cc3)CC2)cc1OC | 5.16 | < 4.30 | 5.89 |  |  | 
2 | COc1ccccc1C(O)(c1ccccc1OC)C1CCN(C(=O)Oc2ccc([N+](=O)[O-])cc2)CC1 | 5.96 | 4.82 | 6.29 |  |  | 
3 | O=C(Oc1ccc([N+](=O)[O-])cc1)N1CCN(Cc2cccc(Oc3cc(Cl)cc(Cl)c3)c2)CC1 | < 4.00 | < 4.00 | < 4.00 | 0 | < 4.00 | 
4 | O=C(Oc1ccc([N+](=O)[O-])cc1)N1CCN(Cc2ccccc2-c2ccccc2)CC1 | 5.54 | 5.45 | 6.17 |  | 6.48 | 
5 | O=C(Oc1ccc([N+](=O)[O-])cc1)N1CCC(C(O)(c2ccc3c(c2)OCO3)c2ccc3c(c2)OCO3)CC1 | 5.49 |  |  |  |  | 
6 | O=C(Oc1ccc([N+](=O)[O-])cc1)N1CCC(C(O)(c2ccc(Cl)cc2)c2ccc(Cl)cc2)CC1 | 6.74 | 5.47 | 5.96 |  |  | 3
7 | O=C(Oc1ccc([N+](=O)[O-])cc1)N1CCN(Cc2ccc(-c3ccccc3)cc2)CC1 | 5.78 | 5.34 | 7.82 |  | 5.37 | 
8 | O=C(Oc1ccc([N+](=O)[O-])cc1)N1CCC(C(O)(c2ccccc2)c2ccccc2)CC1 | 5.96 | 5.36 | 6.16 |  |  | 6
9 | CN(CCC(c1ccccc1)c1ccccc1)C(=O)Oc1ccc([N+](=O)[O-])cc1 | < 4.30 | < 4.30 | < 4.30 |  |  | 
10 | COc1ccc(C(O)(c2ccc(OC)cc2)C2CCN(C(=O)Oc3ccc([N+](=O)[O-])cc3)C2)cc1 (stereo not given) | < 4.30 | < 4.30 | < 4.30 |  |  | 
11 | O=C(Oc1ccc([N+](=O)[O-])cc1)N1CCN(Cc2ccc(-c3ccccc3)o2)CC1 | 6.66 | 7.70 | 7.05 |  | 6.60 | 
12 | O=C(Oc1ccc([N+](=O)[O-])cc1)N1CCN(C(c2ccc(F)cc2)c2ccc(F)cc2)CC1 | 6.05 | 5.27 | 6.70 |  |  | 27
13 | O=C(Oc1ccc([N+](=O)[O-])cc1)N1CCC(C(O)(c2ccc3ccccc3c2)c2ccc3ccccc3c2)CC1 | 5.46 | 5.33 | 6.09 |  |  | 6
14 | COc1ccc(C(c2ccc(OC)cc2)C2CCN(C(=O)Oc3ccc([N+](=O)[O-])cc3)CC2)cc1 | 6.26 | 4.40 | 7.14 |  |  | 549
15 | COc1ccc(CN2CCN(C(=O)Oc3ccc([N+](=O)[O-])cc3)CC2)cc1 | 5.90 | 5.98 | 5.82 |  | 6.32 | 
16 | CN(C(=O)Oc1ccc([N+](=O)[O-])cc1)C(c1ccccc1)c1ccccc1 | < 4.30 | < 4.30 | < 4.30 |  |  | 
17 | O=C(Oc1ccc([N+](=O)[O-])cc1)N1CCN(Cc2ccc(-c3ccccc3)s2)CC1 | 6.66 | 7.40 | 7.30 |  | 7.10 | 
18 | O=C(Oc1ccc([N+](=O)[O-])cc1)N1CCN(C2c3ccccc3Oc3ccccc32)CC1 | 5.67 | 5.05 | 5.21 |  |  | 2
19 | CN(C)c1ccc(C(O)(c2ccc(N(C)C)cc2)C2CCN(C(=O)Oc3ccc([N+](=O)[O-])cc3)CC2)cc1 | 5.99 | 4.98 | 5.67 |  |  | 5
20 | O=C(Oc1ccc([N+](=O)[O-])cc1)N1CCN(Cc2ccc3ccccc3n2)CC1 | 6.31 | 5.98 | 7.10 |  | 6.04 | 
21 | COc1ccc(C(O)(c2ccc(OC)cc2)C2CCN(C(=O)Oc3ccc([N+](=O)[O-])cc3)CC2)cc1 | 5.68 | 5.58 | 7.40 |  |  | 68
22 | O=C(Oc1ccc([N+](=O)[O-])cc1)N1CCN(Cc2ccc3ccccc3c2)CC1 | 6.82 | 6.42 | 7.15 |  | 5.96 | 
23 | COc1cccc(C(O)(c2cccc(OC)c2)C2CCN(C(=O)Oc3ccc([N+](=O)[O-])cc3)CC2)c1 | 6.34 | 5.23 | 6.25 |  |  | 10
24 | O=C(Oc1ccc([N+](=O)[O-])cc1)N1CCN(Cc2ccccc2)CC1 | 6.13 | 6.03 | 6.05 |  | 6.21 | 
25 | O=C(Oc1ccc([N+](=O)[O-])cc1)N1CCN(Cc2cc(-c3ccccc3)cs2)CC1 | 6.00 | 6.55 | 8.00 |  | 6.05 | 
26 | O=C(Oc1ccc([N+](=O)[O-])cc1)N1CCC2(CC1)OC2(c1ccccc1)c1ccccc1 | 6.42 | 5.23 | 6.70 |  |  | 29
27 | COc1cc(OCc2ccccc2)ccc1CN1CCN(C(=O)Oc2ccc([N+](=O)[O-])cc2)CC1 | 6.51 | 6.03 | 7.05 |  | 6.38 | 
28 | O=C(Oc1ccc([N+](=O)[O-])cc1)N1CCC(=C(c2ccccc2)c2ccccc2)CC1 | 5.89 | 5.46 | 5.86 |  |  | 3
